In ChEMBL document CHEMBL3414496, “Synthesis and biological evaluation of novel 2-heteroarylimino-1,3-thiazolidin-4-ones as potential anti-tumor agents” (Eur J Med Chem, 2015):
Activity calls are given as the source filed them. The calls are words filed in the database; no cut-off is given here.

How the values were obtained:
HT-29 [1] = experiment: Induction of cell cycle arrest in human HT-29 cells assessed as accumulation at G2/M phase by propidium iodide staining based flow cytometry (reference value: 30 +/- 2%); format: functional
HT-29 [2] = experiment: Induction of ROS generation in human HT-29 cells at cytotoxic IC50 level after 4 hrs by DCF-DA staining based fluorescence assay; format: functional, cell-based
Procedure, shortened: (§1)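 HT29 cells treated two days after seeding, then loaded with 50 µM DCF-DA for 15 min at 37°C. Cells trypsinized, washed and resuspended in PBS, and 30 000 cells/sample read by flow cytometry (FL-1). Expressed as % of DMSO-treated cells; […] for 1 h served as positive control. Triplicates from three independent experiments.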

HT-29 [3] = experiment: Induction of HO1 expression in human HT-29 cells at 6.4 uM after 4 hrs by Western blotting method; format: functional
Procedure, shortened: (§2)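 HT29 whole-cell lysates in Hepes/KOH pH 7.5 with EDTA, KCl, NP40, DTT, protease inhibitors; 50 µg protein on 10–15% SDS-PAGE, nitrocellulose, overnight 4°C primary antibody (GCL 1:500, HO-1 1:1000), HRP secondary, chemiluminescence. Bands normalized to GAPDH (1:10 000), DMSO ratio set at 1.00; representative of three independent experiments.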

HT-29 [4] = experiment: Induction of GCL expression in human HT-29 cells at 6.4 uM after 2 hrs by Western blotting method; format: functional; procedure, shortened: as §2
HT-29 [5] = experiment: Induction of GCL expression in human HT-29 cells at 6.4 uM after 6 hrs by Western blotting method; format: functional; procedure, shortened: as §2
HT-29 [6] = experiment: Induction of NQO1 expression in human HT-29 cells at 6.4 uM after 2 hrs by Western blotting method; format: functional
Procedure, shortened: (§3)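 Whole-cell lysates from treated HT29 cells in pH 7.5 Hepes/KOH buffer with EDTA, KCl, Igepal, DTT and protease inhibitors. 50 µg protein run on 10-15% SDS-PAGE and transferred to nitrocellulose. Probed overnight at 4°C with anti-HO-1 (1:1 000), anti-NQO1 (1:1 000) or anti-GCL (1:500), then HRP secondary for 45 min and chemiluminescence. Bands normalized to GAPDH (1:10 000), with the DMSO ratio set to 1.00. Representative of three experiments.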

HT-29 [7] = experiment: Induction of cell cycle arrest in human HT-29 cells assessed as accumulation at G0/G1 phase by propidium iodide staining based flow cytometry (reference value: 46.1 +/- 0.4%); format: functional
HT-29 [8] = experiment: Induction of ROS generation in human HT-29 cells at cytotoxic IC50 level after 1 hr by DCF-DA staining based fluorescence assay; format: functional, cell-based; procedure, shortened: as §1
HT-29 [9] = experiment: Induction of ROS generation in human HT-29 cells at cytotoxic IC50 level after 6 hrs by DCF-DA staining based fluorescence assay; format: functional, cell-based; procedure, shortened: as §1
HT-29 [10] = experiment: Induction of ROS generation in human HT-29 cells at cytotoxic IC50 level after 30 mins by DCF-DA staining based fluorescence assay; format: functional, cell-based; procedure, shortened: as §1
HT-29 [11] = experiment: Induction of HO1 expression in human HT-29 cells at 10 uM after 6 hrs by Western blotting method; format: functional; procedure, shortened: as §2
HT-29 [12] = experiment: Induction of GCL expression in human HT-29 cells at 10 uM after 4 hrs by Western blotting method; format: functional; procedure, shortened: as §2
HT-29 [13] = experiment: Induction of NQO1 expression in human HT-29 cells at 10 uM after 6 hrs by Western blotting method; format: functional; procedure, shortened: as §3
HT-29 [14] = experiment: Induction of GCL expression in human HT-29 cells at 3.8 uM after 24 hrs by Western blotting method; format: functional; procedure, shortened: as §2
HT-29 [15] = experiment: Induction of cell cycle arrest in human HT-29 cells assessed as accumulation at G0/G1 phase by propidium iodide staining based flow cytometry (reference value: 67.7 +/- 0.5%); format: functional
HT-29 [16] = experiment: Induction of cell cycle arrest in human HT-29 cells assessed as accumulation at G2/M phase by propidium iodide staining based flow cytometry (reference value: 11.3 +/- 1%); format: functional
HT-29 [17] = experiment: Induction of HO1 expression in human HT-29 cells at 2.5 uM after 2 hrs by Western blotting method; format: functional; procedure, shortened: as §2
HT-29 [18] = experiment: Induction of HO1 expression in human HT-29 cells at 2.5 uM after 4 hrs by Western blotting method; format: functional; procedure, shortened: as §2
HT-29 [19] = experiment: Induction of HO1 expression in human HT-29 cells at 2.5 uM after 6 hrs by Western blotting method; format: functional; procedure, shortened: as §2
HT-29 [20] = experiment: Induction of HO1 expression in human HT-29 cells at 2.5 uM after 24 hrs by Western blotting method; format: functional; procedure, shortened: as §2
HT-29 [21] = experiment: Induction of GCL expression in human HT-29 cells at 2.5 uM after 2 hrs by Western blotting method; format: functional; procedure, shortened: as §2
HT-29 [22] = experiment: Induction of GCL expression in human HT-29 cells at 2.5 uM after 4 hrs by Western blotting method; format: functional; procedure, shortened: as §2
HT-29 [23] = experiment: Induction of GCL expression in human HT-29 cells at 2.5 uM after 6 hrs by Western blotting method; format: functional; procedure, shortened: as §2
HT-29 [24] = experiment: Induction of GCL expression in human HT-29 cells at 2.5 uM after 24 hrs by Western blotting method; format: functional; procedure, shortened: as §2
HT-29 [25] = experiment: Induction of NQO1 expression in human HT-29 cells at 2.5 uM after 2 hrs by Western blotting method; format: functional; procedure, shortened: as §3
HT-29 [26] = experiment: Induction of NQO1 expression in human HT-29 cells at 2.5 uM after 4 hrs by Western blotting method; format: functional; procedure, shortened: as §3
HT-29 [27] = experiment: Induction of NQO1 expression in human HT-29 cells at 2.5 uM after 6 hrs by Western blotting method; format: functional; procedure, shortened: as §3
HT-29 [28] = experiment: Induction of NQO1 expression in human HT-29 cells at 2.5 uM after 24 hrs by Western blotting method; format: functional; procedure, shortened: as §3
HT-29 [29] = experiment: Growth inhibition of human HT-29 cells at 2.5 uM after 3 days by trypan blue dye exclusion assay; format: functional; conditions: HT-29, 72 h, read-out: GI
Procedure, shortened: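 HT29 cells treated 48 h after seeding, dosed daily with daily medium change over three days; drug diluted in DMSO, controls 0.1% (v/v) DMSO. Cells trypsinized, mixed 1:1 with 0.04% trypan blue, live cells counted by hematimeter. Reported as mitotic index (treated/DMSO count); triplicates from two independent experiments.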

HT-29 [30] = experiment: Reduction in cell growth of human HT-29 cells at 2.5 uM after 3 days by trypan blue dye exclusion assay; format: functional, cell-based
Procedure, shortened: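 HT29 cells treated daily from 48 h after seeding, over three days with daily medium changes, in 0.1% (v/v) DMSO vehicle. Cells trypsinised, mixed 1:1 with 0.04% trypan blue, and living cells counted by haemocytometer under microscope. Mitotic index is treated count relative to DMSO control. Triplicate determinations, two independent experiments, mean ± S.E.M.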

HT-29 [31] = experiment: Reduction in cell viability of human HT-29 cells assessed as reduction in living cell level at 2.5 uM after 24 to 48 hrs by DCF-DA and propidium iodide staining based flow cytometry; format: functional
Procedure, shortened: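 HT29 cells treated two days after seeding, then loaded together with 50 µM DCF-DA and 25 µg/mL propidium iodide for 15 min at 37°C. Cells trypsinised, washed and resuspended in PBS; 30 000 cells per sample read by flow cytometry (FL-1, FL-3). Viable cells (PI-negative, DCF-positive) given as % of total events. Triplicates, two independent experiments.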

HT-29 [32] = experiment: Induction of cell cycle arrest in human HT-29 cells assessed as accumulation at subG1 phase by propidium iodide staining based flow cytometry (reference value: 2.3 +/- 0.1%); format: functional

Row | Structure (SMILES) | Activity (HT-29 [1]) [%] | Activity (HT-29 [2]) | Activity (HT-29 [7]) [%] | Activity (HT-29 [8]) | Activity (HT-29 [9]) | Activity (HT-29 [15]) [%] | Activity (HT-29 [16]) [%] | fold change (FC) (HT-29 [17]) | fold change (FC) (HT-29 [18]) | fold change (FC) (HT-29 [19]) | fold change (FC) (HT-29 [20]) | fold change (FC) (HT-29 [21]) | fold change (FC) (HT-29 [22]) | fold change (FC) (HT-29 [23]) | fold change (FC) (HT-29 [24]) | fold change (FC) (HT-29 [25]) | fold change (FC) (HT-29 [26]) | fold change (FC) (HT-29 [27]) | fold change (FC) (HT-29 [28]) | inhibition of growth at 2.5 µM (HT-29 [29]) [%] | other results
1 | Cc1ccc(/C=C2\S/C(=N\c3csc(-c4ccc(Cl)cc4)c3)NC2=O)cc1 | 84 | Active | 1.2 | – | – | – | – | – | – | – | – | – | – | – | – | – | – | – | – | – | fold change (FC) (HT-29 [3]): 1; fold change (FC) (HT-29 [4]): 1.93; fold change (FC) (HT-29 [5]): 2.25; fold change (FC) (HT-29 [6]): 2.23
2 | COc1ccc(/C=C2\S/C(=N\c3csc(-c4ccc(Cl)cc4)c3)NC2=O)cc1OC | 86.4 | Active | 2.3 | Active | inactive | – | – | – | – | – | – | – | – | – | – | – | – | – | – | – | Activity (HT-29 [10]): Active; fold change (FC) (HT-29 [11]): 1; fold change (FC) (HT-29 [12]): 1.16; fold change (FC) (HT-29 [13]): 1.23
3 | COc1ccc(/C=C2\S/C(=N\c3csc(-c4ccc(Cl)cc4)c3)NC2=O)cc1 | 80.6 | Active | 1.2 | Active | inactive | – | – | – | – | – | – | – | – | – | – | – | – | – | – | – | fold change (FC) (HT-29 [14]): 1.55
4 | CN(C)c1ccc(/C=C2\S/C(=N\c3csc(-c4ccc(Cl)cc4)c3)NC2=O)cc1 | 83.7 | Active | 1.5 | – | – | – | – | – | – | – | – | – | – | – | – | – | – | – | – | – | –
5 | COc1ccc(/C=C2\S/C(=N\c3nc(-c4ccc(Cl)cc4)cs3)NC2=O)cc1 | – | – | – | – | – | 58.7 | 24.1 | 1 | 1 | 1 | 1 | 1.06 | 0.87 | 0.86 | 0.98 | 1.07 | 0.85 | 0.96 | 0.85 | 90 | inhibition (HT-29 [30]): Active; inhibition (HT-29 [31]): Active; Activity (HT-29 [32]): 20.9%
6 | CN(C)c1ccc(/C=C2\S/C(=N\c3nc(-c4ccc(Cl)cc4)cs3)NC2=O)cc1 | – | – | – | – | – | 60.6 | 18.7 | 1 | 1 | 1 | 1 | 0.98 | 0.99 | 1.2 | 1.18 | 0.93 | 0.67 | 0.72 | 0.78 | 90 | inhibition (HT-29 [30]): Active; inhibition (HT-29 [31]): Active; Activity (HT-29 [32]): 16.2%
